This passage reports IC50, EC50 and inhibition results from ChEMBL document CHEMBL1126605, “Antitumor agents. 139. Synthesis and biological evaluation of thiocolchicine analogs 5,6-dihydro-6(S)-(acyloxy)- and 5,6-dihydro-6(S)-[(aroyloxy)methyl]-1,2,3-trimethoxy-9-(methylthio)-8H- cyclohepta[a]naphthalen-8-ones as novel cytotoxic and antimitotic agents” (J Med Chem, 1993).

Usually IC50 stands for the midpoint of a concentration-inhibition curve. A high value points to weaker potency. As usually defined, the inhibition is the relative decrease from the control value, in per cent. A low value points to a weak effect.

Where only a bound is given, the exact number is not on record here.

Assay [1] deals with T1, Tubulin (Bos taurus, UniProt Q6B856+Q862L2+Q862F3). Put plainly: Inhibition of tubulin polymerization with preincubation for 15 minutes at 37 degree Centigrade prior to addition of the GTP required for polymerization. The assay is classed as functional.
The test system of the next assay is RPMI-7951. The assay can be described thus: cells. Format: functional. To be noted: Homo sapiens, read-out: ED50 (the source's name).
For another assay, the system named is TE-671. Put plainly: Cytotoxicity against human central nervous system carcinoma TE671 cell line. Format: functional. As to conditions: read-out: ED50 (the source's name).
A further assay has as its target Tubulin (Bos taurus) (UniProt Q6B856+Q862L2+Q862F3). To be noted: at 5 µM.
A further assay has as its system HCT-8. The assay can be described thus: Cytotoxicity against human solid tumor Colon carcinoma HCT-8 cell line. The assay is classed as functional. To be noted: read-out: ED50 (the source's name).
Assay [2] deals with P388. The assay can be described thus: (§1) Cytotoxicity against murine P388 leukemia cell line. Format: functional. To be noted: Mus musculus, read-out: ED50 (the source's name).
For another assay, the system named is KB. Put plainly: Cytotoxicity against human solid tumor nasopharyngeal carcinoma KB cell line. The assay is classed as functional. As to conditions: read-out: ED50 (the source's name).
A further assay relates to A549. Put plainly: Cytotoxicity against human solid tumor lung carcinoma A549 cell line. Format: functional. To be noted: read-out: ED50 (the source's name).
The target in assay [3] is T1, Tubulin. The assay can be described thus: Evaluated for the inhibition of tubulin polymerization without pre-incubation. The assay is classed as functional.
Another assay deals with Burkitts lymphoma cell. The assay can be described thus: Growth inhibition on human burkitt lymphoma cells after 36 h. Format: functional, cell-based.
In assay [4] the target is T1, Tubulin. The assay can be described thus: Compound was evaluated for the inhibition of tubulin polymerization without pre-incubation. The assay is classed as functional. Put shortly: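 Drug, tubulin and the GTP needed for polymerization were all mixed before the reaction mixtures were incubated at 37 °C, with no drug–tubulin preincubation. IC50 is the drug concentration inhibiting polymerization, given ± SD from at least three experiments per compound.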

For assay [5], the system named is P388. The description is as §1. The assay is classed as functional, Homo sapiens. As to conditions: Mus musculus, read-out: ED50 (the source's name).

`COc1cc2c(c(OC)c1OC)-c1ccc(SC)c(=O)cc1[C@@H](COC(=O)c1cccc(F)c1)C2` returned an IC50 against Tubulin [1] of over 40000 nM. The EC50 in the assay with RPMI-7951 came out at 100 nM; with TE-671 it was 0.02 nM; in the assay with HCT-8, 161 nM; in the assay with P388 [2], 141 nM; with KB it was 110 nM; in the assay on A549 it was 80 nM. This compound also returned an inhibition on Tubulin (Bos taurus) of 0%.
With `CCOC(=O)OC[C@H]1Cc2cc(OC)c(OC)c(OC)c2-c2ccc(SC)c(=O)cc21`, the IC50 on Tubulin [1] was 3700 nM; against Tubulin [3], 4300 nM. Besides, the EC50 was determined as 0.001 nM in the assay on RPMI-7951; 0.001 nM in the assay on TE-671; 179 nM with HCT-8; 16 nM in the assay on P388 [2]; 11 nM in the assay on KB; 0.001 nM in the assay on A549. On Tubulin (Bos taurus), this compound gave an inhibition of 60%.
Turning to `CC(C)n1cnc2c(Nc3ccc(Br)cc3)nc(N3CCC[C@@H]3CO)nc21`, the IC50 turned out to be 3600 nM against Tubulin [1], 3700 nM on Tubulin [3] and 60 nM in the assay on Burkitts lymphoma cell. Moreover, the EC50 in the assay with RPMI-7951 turned out to be 134 nM; in the assay on TE-671 it was 26 nM; with HCT-8, 160 nM; in the assay on P388 [2] it was 144 nM; in the assay with KB, 144 nM; in the assay with A549, 240 nM. The compound also displayed an inhibition at Tubulin (Bos taurus) of 53%.
`COc1cc2c(cc1O)CCc1cc(OC)c(OC)c(OC)c1-2` had an IC50 against Tubulin [4] of over 100000 nM.
In the case of `CCC(=O)OC[C@H]1Cc2cc(OC)c(OC)c(OC)c2-c2ccc(SC)c(=O)cc21`, the IC50 against Tubulin [1] came out at 3400 nM. The EC50 in the assay with RPMI-7951 stood at 0.093 nM; in the assay on TE-671, 0.12 nM; in the assay with HCT-8 it was 162 nM; in the assay on P388 [2], 8 nM; with KB, 93 nM; with A549, 220 nM. The inhibition against Tubulin (Bos taurus) was determined as 83%.
`COc1cc2c(c(OC)c1OC)-c1ccc(SC)c(=O)cc1[C@@H](COC(=O)c1cccc([N+](=O)[O-])c1)C2`: the IC50 at Tubulin [1] was over 40000 nM; in the assay with Burkitts lymphoma cell, 600 nM. Further, the EC50 in the assay with RPMI-7951 came out at 1090 nM; in the assay with TE-671 it was 936 nM; with HCT-8, 19 nM; in the assay with P388 [2], 1050 nM; in the assay on KB, 1050 nM; in the assay with A549, 1470 nM. The compound further came in with an inhibition at Tubulin (Bos taurus) of 0%.
Turning to `COc1cc2c(c(OC)c1OC)-c1ccc(SC)c(=O)cc1[C@@H](COC(C)=O)C2`, the IC50 against Tubulin [1] came out at 3400 nM. Besides, the EC50 with RPMI-7951 amounted to 144 nM; with TE-671 it was 1320 nM; with HCT-8 it was 5710 nM; with P388 [2], 96 nM; with KB, 132 nM; with A549, 1940 nM. Further, at Tubulin (Bos taurus), the inhibition was 56%.
With `COc1cc2c(c(OC)c1OC)-c1ccc(SC)c(=O)cc1[C@@H](COC(=O)c1ccc(Br)cc1)C2`, on Tubulin [1], the IC50 was over 40000 nM. Besides, the EC50 with RPMI-7951 is 110 nM; with TE-671, 129 nM; in the assay with HCT-8, 9200 nM; in the assay with P388 [2], 110 nM; with KB, 92 nM; in the assay on A549, 17000 nM. At Tubulin (Bos taurus), the inhibition stood at 2%.
Regarding `COc1cc2c(ccc3cc(OC)c(OC)c(OC)c32)cc1O`, the IC50 against Tubulin [4] stood at 100000 nM.
On Tubulin [1], `COc1cc2c(c(OC)c1OC)-c1ccc(SC)c(=O)cc1[C@@H](COC(=O)c1ccc(F)cc1)C2` yielded an IC50 of over 40000 nM. For the same compound, the EC50 in the assay with RPMI-7951 was determined as 926 nM; in the assay on TE-671, 1250 nM; with HCT-8, 1970 nM; in the assay on P388 [2], 81 nM; in the assay with KB, 1070 nM; in the assay with A549, 1570 nM. Moreover, on Tubulin (Bos taurus), the inhibition turned out to be 0%.
Regarding `COc1cc2c(c(OC)c1OC)-c1ccc(SC)c(=O)cc1[C@@H](COC(=O)c1cccc(C#N)c1)C2`, the IC50 against Tubulin [1] is over 40000 nM. Besides, the EC50 is 629 nM in the assay with RPMI-7951; 1530 nM in the assay on TE-671; 5780 nM with HCT-8; 99 nM in the assay with P388 [2]; 139 nM with KB; 8220 nM in the assay on A549. At Tubulin (Bos taurus), the inhibition was 0%.
With `COc1cc2c(c(OC)c1OC)-c1ccc(OC)c(=O)cc1[C@@H](NC(C)=O)CC2` [COLCHICINE], the EC50 in the assay on RPMI-7951 came to 1 nM; in the assay on TE-671, 1 nM; in the assay on HCT-8, 175 nM; in the assay on P388 [5], 100 nM; in the assay with KB it was 2 nM; with A549 it was 18 nM. Moreover, in the assay with Burkitts lymphoma cell, inhibition was half-maximal at 50 nM (IC50).
Compound `CCCC(=O)OC[C@H]1Cc2cc(OC)c(OC)c(OC)c2-c2ccc(SC)c(=O)cc21` displayed a 50% inhibitory concentration (IC50) on Tubulin [1] of 4500 nM. The EC50 is 0.022 nM with RPMI-7951; 23 nM in the assay on TE-671; 3040 nM with HCT-8; 0.09 nM in the assay on P388 [2]; 0.13 nM in the assay with KB; 1370 nM in the assay with A549. The compound also registered an inhibition at Tubulin (Bos taurus) of 46%.
For `COc1cc2c(c(OC)c1OC)-c1ccc(SC)c(=O)cc1[C@@H](COC(=O)c1ccc([N+](=O)[O-])cc1)C2`, the IC50 against Tubulin [1] was 6600 nM; with Burkitts lymphoma cell, 20 nM. For the same compound, the EC50 in the assay on RPMI-7951 amounted to 114 nM; with TE-671 it was 10 nM; in the assay with HCT-8 it was 5670 nM; with P388 [2] it was 10 nM; in the assay on KB, 13 nM; in the assay on A549, 4280 nM. Besides, the inhibition against Tubulin (Bos taurus) was determined as 78%.
Turning to `COc1cc2c(c(OC)c1OC)-c1ccc(SC)c(=O)cc1[C@@H](COC(=O)c1ccccc1F)C2`, the figures for the IC50 at Tubulin [1] and on Tubulin [3] were 3000 nM and 3800 nM, respectively. The EC50 in the assay with RPMI-7951 was determined as 40 nM; in the assay with TE-671, 129 nM; in the assay with HCT-8, 6400 nM; in the assay on P388 [2] it was 12 nM; in the assay with KB, 110 nM; in the assay on A549, 140 nM. Also, the inhibition on Tubulin (Bos taurus) was determined as 91%.
For `COc1ccc(C(=O)OC[C@H]2Cc3cc(OC)c(OC)c(OC)c3-c3ccc(SC)c(=O)cc32)cc1`, the IC50 against Tubulin [1] is over 40000 nM. Besides, the EC50 was 806 nM in the assay on RPMI-7951; 2 nM with TE-671; 3280 nM in the assay with HCT-8; 138 nM with P388 [2]; 806 nM in the assay on KB; over 10 µg/mL in the assay on A549. Besides, the inhibition on Tubulin (Bos taurus) stood at 0%.
On to `C=C1Cc2cc(OC)c(OC)c(OC)c2-c2ccc(SC)c(=O)cc21`, for which the IC50 amounted to 2400 nM at Tubulin [1] and 2800 nM against Tubulin [3]. Moreover, the EC50 with RPMI-7951 turned out to be 0.084 nM; with TE-671, 0.084 nM; in the assay on HCT-8 it was 196 nM; in the assay on P388 [2], 22 nM; in the assay on KB, 140 nM; in the assay on A549, 252 nM. The inhibition on Tubulin (Bos taurus) stood at 91%.
